Measurements taken from ChEMBL document CHEMBL5150021, “Identification of 5-(Aryl/Heteroaryl)amino-4-quinolones as Potent Membrane-Disrupting Agents to Combat Antibiotic-Resistant Gram-Positive Bacteria” (J Med Chem, 2022).
Values after ≈ are worked out from the molar mass of the structure shown. Active and inactive are the calls of the source. The rule behind the calls is not given here.

Assays:
[1] = Induction of drug resistance in Staphylococcus aureus FPR3757 assessed as increase in MIC incubated for 65 days (reference value: 0.25 ug/ml); format: functional; details: FPR3757, 1560 h, time 65 day
Staphylococcus aureus [2] = assay: Antibacterial activity against methicillin-resistant Staphylococcus aureus COL assessed as inhibition of bacterial growth incubated for 24 hrs by CLSI based method; format: functional
How it was run: (§1)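 Broth microdilution per CLSI. Equal volume of twofold serial compound dilutions added. Incubated stationary at 37 °C for 24 h. MIC taken as lowest concentration giving complete inhibition of visible growth. Oxacillin control for Gram-positives, ceftriaxone for Gram-negatives.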

Cell membrane [3] = assay: Induction of cell membrane damage in Staphylococcus aureus USA300 assessed as membrane wrinkling at 1 times MIC measured after 1 hrs by TEM analysis
How it was run: (§2)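 Fixed in glutaraldehyde/paraformaldehyde in cacodylate pH 7.4, post-fixed with osmium tetroxide, stained with uranyl acetate, resin-embedded, thin-sectioned and imaged by TEM.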

Staphylococcus simulans [4] = assay: Antibacterial activity against Staphylococcus simulans assessed as inhibition of protein synthesis at 5 times MIC measured upto 60 mins by [3H]-L-isoleucine incorporation based scintillation counter analysis; format: functional; details: 1 h
How it was run: (§3)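 Aliquots taken 0–60 min, precipitated with ice-cold 10% TCA, filtered, washed, scintillation counted. Percent inhibition is relative to DMSO control at 60 min; triplicate.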

Staphylococcus aureus [5] = assay: Antibacterial activity against methicillin-resistant Staphylococcus aureus MW2 assessed as inhibition of bacterial growth incubated for 24 hrs by CLSI based method; format: functional; how it was run: as §1
Staphylococcus aureus [6] = assay: Antibacterial activity against methicillin resistant Staphylococcus aureus FPR3757 assessed as inhibition of bacterial growth incubated for 24 hrs by CLSI based method; format: functional; details: read-out: MIC100
How it was run: (§4)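 It was mixed 1:1 with twofold serial compound dilutions and incubated stationary at 37 °C for 24 h. MIC was the lowest concentration giving complete inhibition of observable growth, with an oxacillin control.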

Staphylococcus simulans [7] = assay: Antibacterial activity against Staphylococcus simulans assessed as inhibition of cell wall synthesis at 5 times MIC measured upto 60 mins by [3H]-glucosamine incorporation based scintillation counter analysis; format: functional; details: 1 h; how it was run: as §3
Candida albicans = assay: Antifungal activity against Candida albicans SC5314 assessed as inhibition of bacterial growth incubated for 24 hrs by CLSI based method; format: functional
How it was run: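 Broth microdilution per CLSI. It is mixed 1:1 with twofold serial compound dilutions and incubated stationary at 35 °C for 24 h. MIC is read as the lowest concentration with no observable growth.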

Staphylococcus simulans [8] = assay: Antibacterial activity against Staphylococcus simulans assessed as inhibition of RNA synthesis at 5 times MIC measured upto 60 mins by [3H]-uridine incorporation based scintillation counter analysis; format: functional; details: 1 h; how it was run: as §3
Staphylococcus aureus [9] = assay: Antibacterial activity against community-associated methicillin-resistant Staphylococcus aureus USA300 FPR3757 assessed as inhibition of bacterial growth incubated for 24 hrs by CLSI based method; format: functional; how it was run: as §4
Staphylococcus aureus [10] = assay: microbe, parasite or virus in culture; details: USA300 FPR3757, 24 h
Staphylococcus simulans [11] = assay: Antibacterial activity against Staphylococcus simulans assessed as inhibition of DNA synthesis at 5 times MIC measured upto 60 mins by [3H]-thymidine incorporation based scintillation counter analysis; format: functional; details: 1 h; how it was run: as §3
Staphylococcus aureus [12] = assay: Antibacterial activity against methicillin resistant Staphylococcus aureus FPR3757 assessed as inhibition of bacterial growth incubated for 24 hrs in presence of 10% FBS by CLSI based method; format: functional
How it was run: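 CLSI broth microdilution against MRSA FPR3757 (USA300) in Mueller–Hinton broth supplemented with 10% serum (fetal bovine or mouse). Inoculum 10⁶ CFU/mL with twofold serial compound dilutions, stationary incubation at 37 °C for 24 h. MIC read as lowest concentration with complete inhibition of visible growth.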

Enterococcus faecalis [13] = assay: Antibacterial activity against Enterococcus faecalis DHMC #1 assessed as inhibition of bacterial growth incubated for 24 hrs by CLSI based method; format: functional; how it was run: as §1
Cell membrane [14] = assay: Induction of cell membrane damage in Staphylococcus aureus USA300 assessed as mesosome-like membrane inclusions at 1 times MIC measured after 1 hrs by TEM analysis; how it was run: as §2
Staphylococcus aureus [15] = assay: Antibacterial activity against methicillin-resistant Staphylococcus aureus N315 assessed as inhibition of bacterial growth incubated for 24 hrs by CLSI based method; format: functional; how it was run: as §1
Staphylococcus simulans [16] = assay: Antibacterial activity against Staphylococcus simulans assessed as inhibition of protein synthesis at 0.5 to 5 times MIC measured upto 60 mins by [3H]-L-isoleucine incorporation based scintillation counter analysis; format: functional, organism-based; details: DDE = dose-dependent effect
How it was run: (§5)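 S. simulans was grown in cation-adjusted Mueller–Hinton medium at 37 °C. […] Samples were taken at 0–60 min, precipitated with ice-cold 10% TCA, filtered and counted. Inhibition at 60 min is relative to DMSO control; triplicate.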

Cell membrane [17] = assay: Induction of cell membrane damage in Staphylococcus aureus USA300 assessed as cross-wall-septum formation with reduced splitting at 1 times MIC measured after 10 mins by TEM analysis; format: subcellular
Enterococcus faecalis [18] = assay: Antibacterial activity against Enterococcus faecalis ATCC700802 assessed as inhibition of bacterial growth incubated for 24 hrs by CLSI based method; format: functional; how it was run: as §1
[19] = system: Staphylococcus epidermidis; assay: Antibacterial activity against Staphylococcus epidermidis NIF104008 assessed as inhibition of bacterial growth incubated for 24 hrs by CLSI based method; format: functional; how it was run: as §1
Staphylococcus aureus [20] = assay: Antibacterial activity against methicillin-resistant Staphylococcus aureus NRS71 assessed as inhibition of bacterial growth incubated for 24 hrs by CLSI based method; format: functional; how it was run: as §1
Enterobacter cloacae = assay: Antibacterial activity against Enterobacter cloacae ND-21 assessed as inhibition of bacterial growth incubated for 24 hrs by CLSI based method; format: functional; how it was run: as §1
Klebsiella pneumoniae = assay: Antibacterial activity against Klebsiella pneumoniae 7117 assessed as inhibition of bacterial growth incubated for 24 hrs by CLSI based method; format: functional; how it was run: as §1
Staphylococcus simulans [21] = assay: Antibacterial activity against Staphylococcus simulans assessed as inhibition of RNA synthesis at 0.5 to 5 times MIC measured upto 60 mins by [3H]-uridine incorporation based scintillation counter analysis; format: functional, organism-based; details: DDE = dose-dependent effect; how it was run: as §5
Staphylococcus simulans [22] = assay: Antibacterial activity against Staphylococcus simulans assessed as inhibition of DNA synthesis at 0.5 to 5 times MIC measured upto 60 mins by [3H]-thymidine incorporation based scintillation counter analysis; format: functional, organism-based; details: DDE = dose-dependent effect; how it was run: as §5
Enterococcus faecium = assay: Antibacterial activity against Enterococcus faecium ATCC19579 assessed as inhibition of bacterial growth incubated for 24 hrs by CLSI based method; format: functional; how it was run: as §1
Cell membrane [23] = assay: Induction of cell membrane damage in Staphylococcus aureus USA300 assessed as bulging of the septum at 1 times MIC measured after 1 hrs by TEM analysis; how it was run: as §2
Escherichia coli = assay: Antibacterial activity against Escherichia coli DHMC-1 assessed as inhibition of bacterial growth incubated for 24 hrs by CLSI based method; format: functional; how it was run: as §1
[24] = Cytotoxicity against sheep erythrocytes assessed as reduction in cell viability; format: toxicity, cell-based, Ovis aries, Erythrocyte
How it was run: (§6)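 4% sheep erythrocytes mixed 1:1 with twofold serial compound dilutions in PBS, incubated stationary 1 h at 37 °C, then centrifuged at 500g for 5 min. Supernatant A540 is measured and percent hemolysis is calculated relative to DMSO vehicle (0%) and Triton X-100 (100%). Triplicate, mean ± SD.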

Erythrocyte = assay: Hemolytic activity in sheep erythrocytes at 32 ug/ml incubated for 1 hr; format: toxicity, cell-based, Ovis aries; details: dose 32 µg/ml; how it was run: as §6
[25] = Therapeutic index, ratio of CC50 for Cytotoxicity against sheep erythrocytes to MIC for antibacterial activity against methicillin resistant Staphylococcus aureus FPR3757; format: toxicity
How it was run: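 Ratio of erythrocyte CC50 to MRSA FPR3757 MIC. For hemolysis, 4% washed sheep erythrocytes were mixed 1:1 with twofold compound dilutions in PBS and incubated 1 h at 37 °C. Supernatant A540 was read after centrifugation and normalized between DMSO and Triton X-100 (100% lysis). Triplicates. Highest concentration tested: 32 μg/mL.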

With `FC(F)(F)c1ccc(Nc2cc(C(F)(F)F)nc3cc(C(F)(F)F)ccc23)nc1` the MIC [1] was 0.5 µg/mL, the MIC (Staphylococcus aureus [2]) was 0.25 µg/mL (≈ 0.588 µM) and the Activity (Cell membrane [3]) was “Active”. The “inhibition (INH)” value (Staphylococcus simulans [4]) was 100%, the MIC (Staphylococcus aureus [5]) was 0.125 µg/mL (≈ 0.294 µM) and the MIC (Staphylococcus aureus [6]) was 0.25 µg/mL (≈ 0.588 µM). For the same molecule, the “inhibition (INH)” value (Staphylococcus simulans [7]) was 100%, the MIC (Candida albicans) was > 256 µg/mL and the “inhibition (INH)” value (Staphylococcus simulans [8]) was 100%. For the same molecule, the MIC (Staphylococcus aureus [9]) was 0.25 µg/mL (≈ 0.588 µM), the MBC (Staphylococcus aureus [10]) was 8 µg/mL (≈ 18.8 µM) and the “inhibition (INH)” value (Staphylococcus simulans [11]) was 100%. For the same molecule, the MIC (Staphylococcus aureus [12]) was 4 µg/mL, the MIC (Enterococcus faecalis [13]) was 1 µg/mL (≈ 2.35 µM) and the Activity (Cell membrane [14]) was “Active”. For the same molecule, the MIC (Staphylococcus aureus [15]) was 0.25 µg/mL (≈ 0.588 µM), the inhibition (Staphylococcus simulans [16]) was “Dde” and the Activity (Cell membrane [17]) was “Active”. The MIC (Enterococcus faecalis [18]) was 16 µg/mL (≈ 37.6 µM), the MIC [19] was 0.125 µg/mL (≈ 0.294 µM) and the MIC (Staphylococcus aureus [20]) was 0.25 µg/mL (≈ 0.588 µM). For the same molecule, the MIC (Enterobacter cloacae) was > 128 µg/mL, the MIC (Klebsiella pneumoniae) was > 128 µg/mL and the inhibition (Staphylococcus simulans [21]) was “Dde”. The inhibition (Staphylococcus simulans [22]) was “Dde”, the MIC (Enterococcus faecium) was 1 µg/mL (≈ 2.35 µM) and the Activity (Cell membrane [23]) was “Active”. For the same molecule, the MIC (Escherichia coli) was > 128 µg/mL.
For `O=c1cc(C(F)(F)F)[nH]c2cc(C(F)(F)F)cc(Nc3ccc(Cl)c(Cl)c3)c12`, the CC50 [24] was > 32 µg/mL, the MIC (Staphylococcus aureus [6]) was < 0.0625 µg/mL and the Activity (Erythrocyte) was “Non-Toxic”. For the same molecule, the selectivity ratio [25] was > 500.
In the case of `O=c1cc(C(F)(F)F)[nH]c2cc(C(F)(F)F)cc(Nc3ccc(F)c(F)c3)c12`, the CC50 [24] is reported as > 32 µg/mL, the MIC (Staphylococcus aureus [6]) is reported as < 0.0625 µg/mL and the Activity (Erythrocyte) is reported as “Non-Toxic”. For the same molecule, the selectivity ratio [25] was > 500.
